Converted amounts (≈) assume the structure as drawn. The source made the active and inactive calls. Bounds are passed on as bounds.

Series [1] relates to Staphylococcus aureus. The series can be described thus: Antibacterial activity against Staphylococcus aureus ATCC 6538 after 24 to 48 hrs by twofold serial dilution method. The class given is functional. In outline:
(§1)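 Broth microdilution in Müller–Hinton broth. DMSO stocks at 800 were diluted twofold from 400 down to 6.25. Wells received 10^6 CFU/mL bacterial suspension and were incubated at 36 °C for 24–48 h, with controls. MIC was read per well. Duplicate assays; run only for compounds giving inhibition zones ≥14 mm.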

Series [2] deals with Bacillus subtilis. The series can be described thus: Antibacterial activity against Bacillus subtilis NRRL B-14819 after 24 to 48 hrs by twofold serial dilution method. Type of series: functional. In outline:
as §1

In series [3] the test system is Micrococcus luteus. The series can be described thus: Antibacterial activity against Micrococcus luteus ATCC 21881 after 24 to 48 hrs by twofold serial dilution method. The class given is functional. The procedure, abridged: as §1
Series [4] deals with Escherichia coli. The series is described as follows: Antibacterial activity against Escherichia coli ATCC 25922 after 24 to 48 hrs by twofold serial dilution method. The class given is functional. In outline: as §1
Series [5] deals with Pseudomonas aeruginosa. The series can be described thus: Antibacterial activity against Pseudomonas aeruginosa ATCC 27853 after 24 to 48 hrs by twofold serial dilution method. Type of series: functional. In outline:
as §1

Series [6] relates to Klebsiella pneumoniae. The series is described as follows: Antibacterial activity against Klebsiella pneumoniae isolate after 24 to 48 hrs by twofold serial dilution method. Type of series: functional. In outline: as §1
The test system of series [7] is Candida albicans. The series can be described thus: Antifungal activity against Candida albicans isolate after 72 hrs by twofold serial dilution method. The class given is functional.
Series [8] relates to Aspergillus fumigatus. The series is described as follows: Antifungal activity against Aspergillus fumigatus isolate after 72 hrs by twofold serial dilution method. The class given is functional.
The next series has as its system Candida tropicalis. The series can be described thus: Antifungal activity against Candida tropicalis isolate after 72 hrs by twofold serial dilution method. Type of series: functional, organism-based.
The test system of another series is Pichia kudriavzevii. The series can be described thus: Antifungal activity against Candida krusei isolate after 72 hrs by twofold serial dilution method. Type of series: functional, organism-based.
The test system of another series is Aspergillus niger. The series is described as follows: Antifungal activity against Aspergillus niger isolate after 72 hrs by twofold serial dilution method. Type of series: functional, organism-based.
For the next series, the system named is Trichophyton rubrum. The series is described as follows: Antifungal activity against Trichophyton rubrum isolate after 72 hrs by twofold serial dilution method. The class given is functional, organism-based.
Series [9] has as its system Mus musculus. The series can be described thus: Anticonvulsant activity in Wister albino mouse assessed as protection against subcutaneous metrazole-induced seizures at 100 mg/kg, ip administered 30 mins before metrazole challenge measured after 30 mins. Type of series: functional. As to conditions: route intraperitoneal. In outline:
(§2)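 Wistar albino mice, either sex, 25–30 g, 3 months old, in groups of six. Compounds in DMSO were given ip at 30, 100 or 300 mg/kg; vehicle-only controls. After 30 min, metrazole 100 mg/kg in DMSO was injected sc at the posterior midline. Protection meant absence of any clonic spasm lasting ≥5 s; scored as protected/tested.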

In series [10] the test system is Mus musculus. The series is described as follows: Anticonvulsant activity in Wister albino mouse assessed as protection against maximal electroshock-induced seizures at 100 mg/kg, ip administered 30 mins before metrazole challenge measured after 30 mins. Type of series: functional. The following applies: route intraperitoneal. On the technique in general: The maximal electroshock test induces tonic seizures with an electrical stimulus.

Series [11] deals with Staphylococcus aureus. The series can be described thus: Antibacterial activity against Staphylococcus aureus ATCC 6538 at 1 mg/mL after 24 hrs by agar diffusion method. The class given is functional. The following applies: ATCC 6538, 24 h, read-out: Diameter of inhibition zone. In outline:
(§3)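 Agar disc diffusion: 5 mm sterile paper discs soaked in 1 mg/mL test solution in DMSO were placed on agar seeded with the organism, in triplicate, with a DMSO-only control. Bacterial plates were incubated at 37 °C for 24 h and fungal plates for 7 days. Read-out was the average inhibition-zone diameter in mm. Fungi were clinical isolates.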
(In general: A growth-free zone around the sample is the usual read-out of agar diffusion tests.)

The test system of series [12] is Bacillus subtilis. The series can be described thus: Antibacterial activity against Bacillus subtilis NRRL B-14819 at 1 mg/mL after 24 hrs by agar diffusion method. Type of series: functional. As to conditions: read-out: Diameter of inhibition zone. In outline: as §3
The subject of series [13] is Micrococcus luteus. The series is described as follows: Antibacterial activity against Micrococcus luteus ATCC 21881 at 1 mg/mL after 24 hrs by agar diffusion method. The class given is functional. The following applies: ATCC 21881, 24 h, read-out: Diameter of inhibition zone. The procedure, abridged: as §3
The subject of series [14] is Escherichia coli. The series can be described thus: Antibacterial activity against Escherichia coli ATCC 25922 at 1 mg/mL after 24 hrs by agar diffusion method. Type of series: functional. The following applies: ATCC 25922, 24 h, read-out: Diameter of inhibition zone. The procedure, abridged: as §3
The subject of series [15] is Pseudomonas aeruginosa. The series can be described thus: Antibacterial activity against Pseudomonas aeruginosa ATCC 27853 at 1 mg/mL after 24 hrs by agar diffusion method. The class given is functional. The following applies: ATCC 27853, 24 h, read-out: Diameter of inhibition zone. The procedure, abridged:
as §3

Series [16] deals with Klebsiella pneumoniae. The series can be described thus: Antibacterial activity against Klebsiella pneumoniae isolate at 1 mg/mL after 24 hrs by agar diffusion method. Type of series: functional. As to conditions: read-out: Diameter of inhibition zone. The procedure, abridged:
as §3

The test system of series [17] is Candida albicans. The series is described as follows: Antifungal activity against Candida albicans isolate at 1 mg/mL after 7 days by twofold serial dilution method. Type of series: functional. The following applies: 168 h, read-out: Diameter of inhibition zone.
Series [18] concerns Aspergillus fumigatus. The series can be described thus: Antifungal activity against Aspergillus fumigatus isolate at 1 mg/mL after 7 days by agar diffusion method. Type of series: functional. The following applies: 168 h, read-out: Diameter of inhibition zone. In outline:
as §3

Series [19] concerns Mus musculus. The series is described as follows: Anticonvulsant activity in Wister albino mouse assessed as protection against subcutaneous metrazole-induced seizures at 30 mg/kg, ip administered 30 mins before metrazole challenge measured after 30 mins. Type of series: functional. In outline:
as §2

The test system of series [20] is Mus musculus. The series is described as follows: Anticonvulsant activity in Wister albino mouse assessed as protection against subcutaneous metrazole-induced seizures at 300 mg/kg, ip administered 30 mins before metrazole challenge measured after 30 mins. Type of series: functional. The procedure, abridged:
as §2

Series [21] has as its system Mus musculus. The series can be described thus: Anticonvulsant activity in Wister albino mouse assessed as protection against maximal electroshock-induced seizures at 300 mg/kg, ip administered 30 mins before metrazole challenge measured after 30 mins. As to conditions: route intraperitoneal. Type of series: functional.
Series [22] concerns Mus musculus. The series is described as follows: Toxicity in Wister albino mouse assessed as death following tonic extension at 100 mg/kg, ip. The class given is organism-based. Also noted: dose 100 mg/kg, route intraperitoneal. The following applies: in vivo. The procedure, abridged: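 Wistar albino mice of either sex (25–30 g, 3 months), six per group. Compound was dissolved in DMSO and given ip 30 min before the maximal electroshock test, with solvent-only controls. Corneas received 0.5% xylocaine; 6 Hz, 0.2-ms pulses were given for 3 s at 6–64 mA. Animals were observed 30 min after dosing, and deaths following tonic extension were recorded.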

By MIC is commonly meant the smallest concentration in the dilution series that meets the test's criterion for growth inhibition. What is called zone of inhibition is the size of the clear area around the sample on an inoculated plate. In the case of `Cc1cc(C)n(C(=O)COC(Cn2nnnc2Cc2ccccc2)c2ccc(Cl)cc2)n1` (stereo not given), the MIC was 25 µg/mL (≈ 55.4 µM) with Staphylococcus aureus [1]; 50 µg/mL (≈ 111 µM) in the series with Bacillus subtilis [2]; 50 µg/mL (≈ 111 µM) with Micrococcus luteus [3]; 100 µg/mL (≈ 222 µM) in the series with Escherichia coli [4]; at least 200 µg/mL against Pseudomonas aeruginosa [5]; at least 200 µg/mL in the series with Klebsiella pneumoniae [6]. Moreover, the MIC with Candida albicans [7] is 100 µg/mL (≈ 222 µM); against Aspergillus fumigatus [8] it was at least 200 µg/mL. For the same compound, the outcome with Candida tropicalis, in the series with Pichia kudriavzevii, in the series on Aspergillus niger and with Trichophyton rubrum was inactive. Further, the Activity with Mus musculus [9] and in the series with Mus musculus [10] was 0% throughout. Further, the zone of inhibition at 1000 µg/mL in the series with Staphylococcus aureus [11], in the series with Bacillus subtilis [12], in the series on Micrococcus luteus [13], in the series on Escherichia coli [14], in the series on Pseudomonas aeruginosa [15] and with Klebsiella pneumoniae [16] was at least 14 mm throughout. The zone of inhibition at 1000 µg/mL in the series with Candida albicans [17] and in the series with Aspergillus fumigatus [18] was at least 14 mm in each case.
As to `Sc1nnc(COC(Cn2nnnc2Cc2ccccc2)c2ccc(Cl)cc2)n1-c1ccccc1` (stereo not given), the MIC was 50 µg/mL (≈ 99.2 µM) in the series on Staphylococcus aureus [1]; 100 µg/mL (≈ 198 µM) against Bacillus subtilis [2]; at least 200 µg/mL with Micrococcus luteus [3]; 100 µg/mL (≈ 198 µM) in the series on Escherichia coli [4]; at least 200 µg/mL in the series with Pseudomonas aeruginosa [5]; at least 200 µg/mL in the series with Klebsiella pneumoniae [6]. In addition, the MIC in the series on Candida albicans [7] is 50 µg/mL (≈ 99.2 µM); against Aspergillus fumigatus [8], at least 200 µg/mL. Also, the result with Candida tropicalis, in the series on Pichia kudriavzevii, in the series on Aspergillus niger and in the series on Trichophyton rubrum was inactive. The Activity with Mus musculus [9] was determined as 0%; in the series on Mus musculus [10], 33%. In addition, the zone of inhibition at 1000 µg/mL in the series on Staphylococcus aureus [11], in the series with Bacillus subtilis [12], with Micrococcus luteus [13], in the series on Escherichia coli [14], in the series with Pseudomonas aeruginosa [15] and in the series on Klebsiella pneumoniae [16] was at least 14 mm in each case. Also, the zone of inhibition at 1000 µg/mL with Candida albicans [17] and in the series on Aspergillus fumigatus [18] was at least 14 mm throughout.
For `O=C(Cn1nnnc1Cc1ccccc1)c1ccc(Cl)cc1`, the Activity was found to be 0% in the series with Mus musculus [19]; 50% with Mus musculus [9]; 0% in the series on Mus musculus [20]; 50% in the series on Mus musculus [10]; 0% in the series on Mus musculus [21].
As for `OC(Cn1nnnc1Cc1ccccc1)c1ccc(Cl)cc1` (stereo not given), the Activity with Mus musculus [19] is on record as 0%; with Mus musculus [9] it was 100%; with Mus musculus [20] it was 50%; with Mus musculus [10], 67%.
Take `O=C(COC(Cn1nnc(-c2ccccc2)n1)c1ccc(Cl)cc1)NNC(=S)Nc1ccccc1` (stereo not given): the MIC is 50 µg/mL (≈ 98.4 µM) against Staphylococcus aureus [1]; 100 µg/mL (≈ 197 µM) with Bacillus subtilis [2]; at least 200 µg/mL in the series with Micrococcus luteus [3]; at least 200 µg/mL against Escherichia coli [4]; at least 200 µg/mL with Pseudomonas aeruginosa [5]; at least 200 µg/mL in the series with Klebsiella pneumoniae [6]. Moreover, the outcome in the series on Candida tropicalis, with Pichia kudriavzevii, in the series with Aspergillus niger and in the series with Trichophyton rubrum was inactive. Besides, the Activity in the series with Mus musculus [19] is 0%; with Mus musculus [9], 80%; in the series with Mus musculus [20], 0%; with Mus musculus [10] it was 67%. Besides, the zone of inhibition at 1000 µg/mL in the series with Staphylococcus aureus [11], in the series on Bacillus subtilis [12], in the series on Micrococcus luteus [13], in the series on Escherichia coli [14], with Pseudomonas aeruginosa [15] and in the series on Klebsiella pneumoniae [16] was at least 14 mm each time. For the same compound, the zone of inhibition at 1000 µg/mL in the series with Candida albicans [17] and in the series on Aspergillus fumigatus [18] was at least 14 mm in each case.
`O=C(Cn1nnc(-c2ccccc2)n1)c1ccc(Cl)cc1`: the figures for the Activity in the series with Mus musculus [9], with Mus musculus [10] and in the series with Mus musculus [22] were 0%, 0% and “Toxic”, respectively.
On to `Clc1ccc(C2Cn3nnnc3Cc3ccccc32)cc1` (stereo not given), for which the MIC was 50 µg/mL (≈ 168 µM) in the series with Staphylococcus aureus [1]; at least 200 µg/mL against Bacillus subtilis [2]; at least 200 µg/mL in the series on Micrococcus luteus [3]; 50 µg/mL (≈ 168 µM) with Escherichia coli [4]; at least 200 µg/mL against Pseudomonas aeruginosa [5]; at least 200 µg/mL in the series with Klebsiella pneumoniae [6]. Further, the MIC was at least 200 µg/mL in the series on Candida albicans [7] and 25 µg/mL (≈ 84.2 µM) against Aspergillus fumigatus [8]. The result with Candida tropicalis, in the series with Pichia kudriavzevii, in the series with Aspergillus niger and in the series with Trichophyton rubrum was inactive. Also, the Activity in the series with Mus musculus [9] was determined as 0%; in the series with Mus musculus [10], 33%. The zone of inhibition at 1000 µg/mL in the series on Staphylococcus aureus [11], in the series on Bacillus subtilis [12], with Micrococcus luteus [13], in the series with Escherichia coli [14], in the series on Pseudomonas aeruginosa [15] and in the series on Klebsiella pneumoniae [16] was at least 14 mm throughout. Further, the zone of inhibition at 1000 µg/mL in the series on Candida albicans [17] and in the series on Aspergillus fumigatus [18] was at least 14 mm throughout.

The values are drawn from ChEMBL document CHEMBL1152796, “Azole antimicrobial pharmacophore-based tetrazoles: synthesis and biological evaluation as potential antimicrobial and anticonvulsant agents” (Bioorg Med Chem, 2009).
